Data: ChEMBL document CHEMBL2346655, “Synthesis and in vitro biological evaluation of 2,6,9-trisubstituted purines targeting multiple cyclin-dependent kinases” (Eur J Med Chem, 2013)
Active and inactive are the calls of the source. The rule behind the calls is not given here.

Assays:
HCT-116 [1] = experiment: Cell cycle arrest in human HCT116 cells assessed as accumulation at S phase at 0.2 uM after 24 hrs by propidium iodide staining-based flow cytometric analysis (reference value: 31.6%); assay type: functional
Summary of the method: (§1)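 Sub-confluent cells treated at several concentrations for 24 h, then pulsed with 10 μM BrdU for 30 min at 37 °C before harvest. Cells were PBS-washed, fixed in 70% ethanol, denatured in 2 M HCl and neutralized. Stained with fluorescein anti-BrdU and propidium iodide; DNA content read by flow cytometry with 488 nm excitation.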

HCT-116 [2] = experiment: Induction of apoptosis in human HCT116 cells assessed as change in PUMA level up to 5 uM after 24 hrs by immunoblotting analysis; assay type: functional, cell-based
Summary of the method: (§2)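 Cells were treated for 24 h, harvested directly into Laemmli sample buffer, and run on SDS-PAGE. Proteins were blotted to nitrocellulose, blocked, probed overnight with primary antibodies, then with peroxidase-linked secondaries. Bands were detected by ECL with a CCD camera. PCNA and tubulin served as loading references.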

HCT-116 [3] = experiment: Cell cycle arrest in human HCT116 cells assessed as accumulation at G1 phase at 1 uM after 24 hrs by propidium iodide staining-based flow cytometric analysis (reference value: 48.8%); assay type: functional; summary of the method: as §1
[4] = target: T1, CDK9/cyclin T1 (Homo sapiens) (UniProt O60563+P50750); experiment: Inhibition of CDK9/CyclinT1 in human ARN8 cells assessed as increase in p53-dependent transcriptional activity at 2 uM after 24 hrs by beta-galactosidase reporter gene assay; assay type: cell-based
Summary of the method: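 Arn-8 human melanoma cells stably carrying p53-responsive pRGCΔfoslacZ reporter; 24 h compound exposure, then permeabilized with 0.3% Triton X-100 for 15 min. 4-Methylumbelliferon-β-D-galactopyranoside added (80 μM final); fluorescence read at 355/460 nm (ex/em) after 1 h as β-galactosidase activity.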

MCF7 = experiment: Ratio of roscovitine IC50 to compound IC50 for human MCF7 cells; assay type: functional
Summary of the method: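 Cytotoxicity IC50s underlying the ratio: cells treated in triplicate with three-fold compound dilutions for 72 h, then Calcein AM added and live-cell fluorescence read at 485/538 nm (ex/em).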

[5] = target: Cyclin-dependent kinase 7/ cyclin H (Homo sapiens) (UniProt P51946+P50613); experiment: Inhibition of CDK7/CyclinH/MAT1-mediated phosphorylation of RNA polymerase 2 at Ser5 in human HCT116 cells up to 25 uM after 24 hrs by immunoblotting analysis; assay type: cell-based; details: HCT-116
[6] = target: T1, CDK9/cyclin T1 (Homo sapiens); experiment: Inhibition of CDK9/CyclinT1 in human HCT116 cells assessed as increase in p53 expression at 1 to 5 uM after 24 hrs by immunoblotting analysis; assay type: cell-based; details: HCT-116
Summary of the method: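 Immunoblot: cells lysed by harvesting in Laemmli sample buffer, proteins run on SDS-PAGE, electroblotted to nitrocellulose, blocked, primary antibodies overnight, peroxidase-conjugated secondaries, ECL detection by CCD camera. Antibodies included anti-phospho RNA polymerase II (S2), anti-RNA polymerase II (ARNA-3), anti-p53 (DO-1), anti-p21waf1 (118), anti-PCNA.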

K562 [7] = experiment: Cell cycle arrest in human K562 cells assessed as accumulation at subG1 phase at 5 uM after 24 hrs by propidium iodide staining-based flow cytometric analysis (reference value: 2.4%); assay type: functional; summary of the method: as §1
[8] = target: Cyclin-dependent kinase 7/ cyclin H (Homo sapiens, UniProt P50613); experiment: Inhibition of CDK7/CyclinH/MAT1 (unknown origin) using (YSPTSPS)2KK as substrate; assay type: protein-complex assay
Sequence of Cyclin-dependent kinase 7/ cyclin H (P51946 whole entry): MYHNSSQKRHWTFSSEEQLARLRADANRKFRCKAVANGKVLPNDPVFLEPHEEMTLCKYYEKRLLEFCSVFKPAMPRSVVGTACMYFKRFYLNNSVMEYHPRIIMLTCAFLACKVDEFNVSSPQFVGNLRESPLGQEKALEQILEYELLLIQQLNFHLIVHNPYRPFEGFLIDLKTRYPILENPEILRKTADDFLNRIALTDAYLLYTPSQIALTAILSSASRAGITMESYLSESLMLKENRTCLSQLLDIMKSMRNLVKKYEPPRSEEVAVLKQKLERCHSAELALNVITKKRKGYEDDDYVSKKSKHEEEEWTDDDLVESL
Sequence of Cyclin-dependent kinase 7/ cyclin H (P50613 whole entry): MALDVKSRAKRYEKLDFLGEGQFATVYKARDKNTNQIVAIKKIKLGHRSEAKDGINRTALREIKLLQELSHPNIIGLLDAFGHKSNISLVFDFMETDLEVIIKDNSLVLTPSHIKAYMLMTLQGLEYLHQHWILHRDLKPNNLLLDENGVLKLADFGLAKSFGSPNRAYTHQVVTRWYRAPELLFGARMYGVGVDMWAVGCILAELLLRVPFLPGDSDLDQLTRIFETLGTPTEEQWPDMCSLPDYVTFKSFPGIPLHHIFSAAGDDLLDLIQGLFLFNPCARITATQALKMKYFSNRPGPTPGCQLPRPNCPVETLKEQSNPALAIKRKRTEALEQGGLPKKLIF
Summary of the method: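 Buffer was 60 mM HEPES-NaOH pH 7.5, 3 mM MgCl2, 3 mM MnCl2, vanadate, DTT and PEG. Reactions were stopped with H3PO4 and spotted on P-81 paper, which was then washed. Radioactivity was imaged; IC50 taken from dose–response curves.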

K562 [9] = experiment: Cell cycle arrest in human K562 cells assessed as accumulation at G1 phase at 0.2 uM after 24 hrs by propidium iodide staining-based flow cytometric analysis (reference value: 47.3%); assay type: functional; summary of the method: as §1
HCT-116 [10] = experiment: Cell cycle arrest in human HCT116 cells assessed as accumulation at subG1 phase at 5 uM after 24 hrs by propidium iodide staining-based flow cytometric analysis (reference value: 1.4%); assay type: functional; summary of the method: as §1
HCT-116 [11] = experiment: Induction of apoptosis in human HCT116 cells assessed as PARP cleavage up to 5 uM after 24 hrs by immunoblotting analysis; assay type: functional, cell-based; summary of the method: as §2
HCT-116 [12] = experiment: Cell cycle arrest in human HCT116 cells assessed as accumulation at G2/M phase at 5 uM after 24 hrs by propidium iodide staining-based flow cytometric analysis (reference value: 19.6%); assay type: functional; summary of the method: as §1
[13] = target: Cyclin-dependent kinase 2/cyclin E1 (Homo sapiens, UniProt P24941); experiment: Inhibition of CDK2/Cyclin E (unknown origin) expressed in Sf9 cells using histone H1 as substrate

inhibition [4]: Active
inhibition [5]: Active
inhibition [6]: Active
IC50 [8]: 97 nM
IC50 [13]: 13.1 nM
Compound: CC[C@@H](Nc1nc(NCc2cc(Cl)ccc2O)c2ncn(C(C)C)c2n1)C(C)O (mixture of isomers)
Activity (HCT-116 [1]): 31.1%
Activity (HCT-116 [2]): inactive
Activity (HCT-116 [3]): 39.4%
Ratio IC50 (MCF7): >9
Activity (K562 [7]): 10.9%
Activity (K562 [9]): 34.7%
Activity (HCT-116 [10]): 4.6%
Activity (HCT-116 [11]): Active
Activity (HCT-116 [12]): 37.9%
